Measured values collected from several papers.
Compare with care: the assays were run in different laboratories.
Sialidase-4: Sialidase-4 (Homo sapiens, UniProt Q8WWR8)
ache: Acetylcholinesterase (ache, Electrophorus electricus, UniProt O42275)
ALOX15: Polyunsaturated fatty acid lipoxygenase ALOX15 (ALOX15, Homo sapiens, UniProt P16050)

`CN(C(=O)CC(C)(C)C)[C@H]1[C@H]([C@H](O)[C@H](O)CO)OC(C(=O)O)=C[C@@H]1O` has an IC50 of > 500 µM (Sialidase-4; enzyme activity, inhibitor).
`O=C(N1CCC2(CC1)C[C@@H](CN1CCCCS1(=O)=O)CCO2)C1(c2ccccc2)CCCC1` gave an IC50 of > 50 µM (ATP-dependent RNA helicase DDX3X (DDX3X, Homo sapiens, UniProt O00571); ATPase activity, inhibitor).
For `O=[N+]([O-])c1ccc(-c2nnc(-c3ccc(OCc4cn(Cc5ccc(F)cc5)nn4)cc3)o2)cc1`, the IC50 was > 100 µM (ache; enzyme activity, inhibitor, Ellman).
`CC(C(=O)O)n1nc(Cn2cc3cc(OCCF)c(Cl)cc3n2)c2ccccc2c1=O` (racemic) has an IC50 of > 1 µM (Sphingosine 1-phosphate receptor 1 (S1PR1, Homo sapiens, UniProt P21453); ligand displacement, radioligand; cell membranes).
`COc1ccc(/C=C/C(=O)N2CCCC(NC(=O)OC(C)(C)C)C2)cc1OC` (stereo not drawn) has an IC50 of > 50 µM (ache; enzyme activity, inhibitor, Ellman).
`CCOC(=O)c1ccccc1-c1c2ccc(=O)cc-2oc2cc(OCCCNc3c(-c4ccc([N+](=O)[O-])cc4)nc4ccccn34)ccc12` gave an IC50 of > 100 µM (ALOX15; enzyme activity, inhibitor, absorbance).
With `CCN(C)C(=O)Oc1ccc(CCC(=O)N(CC)Cc2ccccc2)cc1OC` the IC50 was 13.8 µM (ache; enzyme activity, inhibitor, Ellman).
`CCOC(=O)c1ccccc1-c1c2ccc(=O)cc-2oc2cc(OCCCNc3c(C4CCCCCC4)nc4ccccn34)ccc12` gave an IC50 of > 100 µM (ALOX15; enzyme activity, inhibitor, absorbance).
`COc1cc(CCC(=O)N2CCC(Cc3ccccc3)CC2)ccc1OC(=O)N(c1ccccc1)c1ccccc1` has an IC50 of 10.5 µM (ache; enzyme activity, inhibitor, Ellman).
With `O=C(O)C1=C[C@H](O)[C@@H](NCc2ccc(-c3ccccc3)cc2)[C@H]([C@H](O)[C@H](O)CO)O1` the IC50 was 260 µM (Sialidase-4; enzyme activity, inhibitor).
For `CCOC(=O)c1ccccc1-c1c2ccc(=O)cc-2oc2cc(OCCCNc3c(-c4ccc5ccccc5c4)nc4ccccn34)ccc12`, the IC50 was > 100 µM (ALOX15; enzyme activity, inhibitor, absorbance).
The IC50 of `CN1CC[C@@]2(C)c3cc(OC(=O)Nc4ccccc4)ccc3N(C)[C@@H]12` is reported as < 10 µM (Aldehyde dehydrogenase 1A1 (ALDH1A1, Homo sapiens, UniProt P00352); enzyme activity, inhibitor, fluorescence).
For `CC(C)Cc1cn([C@H]2[C@H]([C@H](O)[C@H](O)CO)OC(C(=O)O)=C[C@@H]2O)nn1`, the IC50 was > 500 µM (Sialidase-4; enzyme activity, inhibitor).
For `CCCC[C@H]1C(=O)N(C)[C@@H](CCCC)C(=O)N[C@@H](CCCCNC(=O)CN2CCN(CC(=O)O)CCN(CC(=O)O)CC2)C(=O)N[C@H](C(=O)NCC(N)=O)CSCC(=O)N[C@@H](Cc2ccc(O)cc2)C(=O)N(C)[C@@H](C)C(=O)N[C@@H](CC(N)=O)C(=O)N2CCC[C@H]2C(=O)N[C@@H](Cc2c[nH]cn2)C(=O)N[C@@H](CCC(=O)O)C(=O)N2C[C@H](O)C[C@H]2C(=O)N[C@@H](Cc2c[nH]c3ccccc23)C(=O)N[C@@H](CO)C(=O)N[C@@H](Cc2cn(CC(=O)O)c3ccccc23)C(=O)N1C`, the IC50 was 0.00245 µM (Programmed cell death 1 ligand 1 (CD274, Homo sapiens, UniProt Q9NZQ7); ligand displacement, radioligand).
The IC50 of `CCN[C@H]1[C@H]([C@H](O)[C@H](O)CO)OC(C(=O)O)=C[C@@H]1O` is reported as > 500 µM (Sialidase-4; enzyme activity, inhibitor).
`c1ccc(Cn2cc(COc3ccc(-c4nnc(-c5ccccc5)o4)cc3)nn2)cc1` has an IC50 of > 100 µM (ache; enzyme activity, inhibitor, Ellman).
With `Cc1cn([C@H]2[C@H]([C@H](O)[C@H](O)CO)OC(C(=O)O)=C[C@@H]2O)nn1` the IC50 was 26 µM (Sialidase-4; enzyme activity, inhibitor).
The IC50 of `COc1cc(/C=C/C(=O)NC2CCN(Cc3ccccc3)CC2)ccc1OC(=O)N1CCCC1` is reported as 3.1 µM (ache; enzyme activity, inhibitor, Ellman).
